# According to ChEMBL document CHEMBL1126763, “Nonpeptide angiotensin II receptor antagonists. Synthesis and biological activity of potential prodrugs of benzimidazole-7-carboxylic acids” (J Med Chem, 1993):
# How the values were obtained:
# [1] = target: T1, Angiotensin II receptor (Rattus norvegicus) (UniProt P29089+P25095+P35351); assay: Inhibitory activity on AII (100 ng/kg iv)-induced pressor response after administration at 0.1 mg/kg po in conscious male Sprague-Dawley rats at 5 h.; assay type: functional, organism-based; set-up: dose 0.1 mg/kg
# How it was run: (§1)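 Conscious male Sprague-Dawley rats received test compounds orally at 0.1 mg/kg. AII (100 ng/kg iv) was given as a pressor challenge at each time point after dosing, and percent inhibition of the pressor response was recorded. Experiments were run in duplicate (n = 2); parent drug and one ester used n = 3. Inhibition may vary by less than 30%.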
# [2] = target: T1, Angiotensin II receptor (Rattus norvegicus); assay: Inhibitory activity on AII (100 ng/kg iv)-induced pressor response after administration at 0.1 mg/kg po in conscious male Sprague-Dawley rats at 7 h.; assay type: functional, organism-based; set-up: dose 0.1 mg/kg; how it was run: as §1
# Rattus norvegicus [3] = assay: Inhibitory activity on AII (100 ng/kg iv) -induced pressor response after administration at 0.1 mg/kg po in Dawley rats at 0.5 h; assay type: functional; how it was run: as §1
# Rattus norvegicus [4] = assay: Inhibitory activity on AII (100 ng/kg iv) -induced pressor response after administration at 0.1 mg/kg po in Dawley rats at 1 h; assay type: functional; how it was run: as §1
# [5] = target: T1, Angiotensin II receptor (Rattus norvegicus); assay: Inhibitory activity on AII (100 ng/kg iv)-induced pressor response after administration at 0.1 mg/kg po in conscious male Sprague-Dawley rats at 2 h.; assay type: functional, organism-based; set-up: dose 0.1 mg/kg; how it was run: as §1
# [6] = target: T1, Angiotensin II receptor (Rattus norvegicus); assay: Inhibitory activity on AII (100 ng/kg iv)-induced pressor response after administration at 0.1 mg/kg po in conscious male Sprague-Dawley rats at 24 h.; assay type: functional, organism-based; set-up: dose 0.1 mg/kg; how it was run: as §1
# [7] = target: T1, Angiotensin II receptor (Rattus norvegicus); assay: Inhibitory activity on AII (100 ng/kg iv)-induced pressor response after administration at 0.1 mg/kg po in conscious male Sprague-Dawley rats at 3 h.; assay type: functional, organism-based; set-up: dose 0.1 mg/kg; how it was run: as §1
# [8] = Tested for half- life in rat small intestine homogenate (1%); assay type: ADME
# How it was run: (§2)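 Prodrugs (final 10 μg/mL) were incubated at 37 °C in rat 1% small intestine homogenate, 2% liver homogenate or 10% plasma. Aliquots taken from 10 s to 30 min were deproteinized with methanol, and the residue was redissolved in 1/15 M phosphate buffer. Released parent acid was measured by HPLC (ODS column, UV 258 nm, 0.01 M KH2PO4/MeCN 55/45). t1/2 was taken from the concentration change; mean ± SD, n = 3.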
# [9] = Tested for Half- life in rat plasma homogenate (10%) at 37 degree Centigrade; assay type: ADME; how it was run: as §2
# [10] = Tested for Half- life in rat liver homogenate (2%); assay type: ADME; how it was run: as §2
# [11] = target: T1, Angiotensin II receptor (Rattus norvegicus); assay: Inhibitory activity on AII (100 ng/kg iv)-induced pressor response at 0.1 mg/kg po in conscious male Sprague-Dawley rats at 1 h.; assay type: functional, organism-based; set-up: dose 0.1 mg/kg; how it was run: as §1
# [12] = target: T1, Angiotensin II receptor (Rattus norvegicus); assay: Inhibitory effect on AII (100 ng/kg iv)-induced pressor response after administration at 0.1 mg/kg po in conscious male Sprague-Dawley rats at 0.5 h.; assay type: functional, organism-based; set-up: dose 0.1 mg/kg; how it was run: as §1
# [13] = Tested against A II at (100 ng/kg iv) in Dawley rats (n=2). 24 h; assay type: functional; how it was run: as §1
SMILES,inhibition [1] [%],inhibition [2] [%],inhibition [5] [%],inhibition [6] [%],inhibition [7] [%],half-life [8] [min],half-life [9] [min],half-life [10] [min],inhibition [11] [%],inhibition [12] [%],inhibition in vivo at 0.1 mg/kg (Rattus norvegicus [3]) [%],inhibition in vivo at 0.1 mg/kg (Rattus norvegicus [4]) [%],Inhibition [13] [%]
CCOc1nc2cccc(C(=O)OC(C)OC(=O)OC3CCCCC3)c2n1Cc1ccc(-c2ccccc2-c2nnn[nH]2)cc1 (stereo not drawn) [CANDESARTAN CILEXETIL],,,,,,4.92,2.73,2.29,,,,,
CCCCc1nc2cccc(C(=O)O)c2n1Cc1ccc(-c2ccccc2-c2nnn(COC(=O)C(C)(C)C)n2)cc1.CCCCc1nc2cccc(C(=O)O)c2n1Cc1ccc(-c2ccccc2-c2nnnn2COC(=O)C(C)(C)C)cc1,67,69,33,32,63,22.7,3.94,9.8,4,7,,,
CCOc1nc2cccc(C(=O)OCOC(=O)C(C)(C)C)c2n1Cc1ccc(-c2ccccc2-c2nn[nH]n2)cc1,87,86,88,43,86,0.3,0.15,0.48,77,42,,,
CCOc1nc2cccc(C(=O)OCOC(=O)OCC3CC3)c2n1Cc1ccc(-c2ccccc2-c2nn[nH]n2)cc1,44,30,57,22,58,,,,49,10,,,
CCOc1nc2cccc(C(=O)OCOC(=O)OC3CCCC3)c2n1Cc1ccc(-c2ccccc2-c2nn[nH]n2)cc1,77,64,55,14,68,,,,14,5,,,
CCOc1nc2cccc(C(=O)OC(C)OC(=O)OC3CCC3)c2n1Cc1ccc(-c2ccccc2-c2nn[nH]n2)cc1 (stereo not drawn),79,60,86,25,83,,,,77,35,,,
CCCCc1nc2cccc(C(=O)OCc3oc(=O)oc3C)c2n1Cc1ccc(-c2ccccc2-c2nnn(Cc3oc(=O)oc3C)n2)cc1.CCCCc1nc2cccc(C(=O)OCc3oc(=O)oc3C)c2n1Cc1ccc(-c2ccccc2-c2nnnn2Cc2oc(=O)oc2C)cc1,59,46,33,,60,,,,9,7,,,17
CCOc1nc2cccc(C(=O)OCOC(=O)c3ccccc3)c2n1Cc1ccc(-c2ccccc2-c2nn[nH]n2)cc1,67,76,23,6,56,,,,-2,-4,,,
CCOc1nc2cccc(C(=O)OCc3oc(=O)oc3C)c2n1Cc1ccc(-c2ccccc2-c2nn[nH]n2)cc1,70,44,87,6,85,,,,83,49,,,
CCOc1nc2cccc(C(=O)OCOC(=O)OC(C)C)c2n1Cc1ccc(-c2ccccc2-c2nn[nH]n2)cc1,68,57,79,28,72,,,,55,23,,,
CCOc1nc2cccc(C(=O)OCOC(=O)C(C)C)c2n1Cc1ccc(-c2ccccc2-c2nn[nH]n2)cc1,44,20,56,6,52,,,,40,80,,,
CCOc1nc2cccc(C(=O)OC(C)OC(C)=O)c2n1Cc1ccc(-c2ccccc2-c2nn[nH]n2)cc1 (stereo not drawn),84,75,92,28,86,,,,90,86,,,

# More lines, main results first:
inhibition [1] [%],inhibition [2] [%],inhibition [5] [%],inhibition [6] [%],inhibition [7] [%],half-life [8] [min],half-life [9] [min],half-life [10] [min],inhibition [11] [%],inhibition [12] [%],SMILES,inhibition in vivo at 0.1 mg/kg (Rattus norvegicus [3]) [%],inhibition in vivo at 0.1 mg/kg (Rattus norvegicus [4]) [%],Inhibition [13] [%]
59,53,29,16,56,,,,,,CCCCc1nc2cccc(C(=O)O)c2n1Cc1ccc(-c2ccccc2-c2nnnn2C)cc1,12,29,
62,49,46,28,69,,,,,,CCCCc1nc2cccc(C(=O)OCCN3CCCCC3)c2n1Cc1ccc(-c2ccccc2-c2nn[nH]n2)cc1,20,47,
88,90,80,76,78,,,,,,CCCCOC(=O)c1cccc2nc(CCCC)n(Cc3ccc(-c4ccccc4-c4nn[nH]n4)cc3)c12,16,40,
13,26,6,23,9,,,,,,CCCCc1nc2cccc(C(=O)O)c2n1Cc1ccc(-c2ccccc2-c2nnn(C)n2)cc1,22,26,
38,31,60,-4,60,,,,76,76,CCOc1nc2cccc(C(=O)OCOC(=O)CC)c2n1Cc1ccc(-c2ccccc2-c2nn[nH]n2)cc1,,,
26,14,27,9,32,,,,,,CCCCc1nc2cccc(C(=O)OCCN(C)C)c2n1Cc1ccc(-c2ccccc2-c2nn[nH]n2)cc1,0,19,
68,63,46,47,,,,,,,CCCCc1nc2cccc(C(=O)OCC)c2n1Cc1ccc(-c2ccccc2-c2nn[nH]n2)cc1,7,25,
,,45,42,,,,,,,CCCCc1nc2cccc(C(=O)O)c2n1Cc1ccc(-c2ccccc2-c2nn[nH]n2)cc1,8,33,
54,48,78,6,67,,,,84,100,CCCC(=O)OCOC(=O)c1cccc2nc(OCC)n(Cc3ccc(-c4ccccc4-c4nn[nH]n4)cc3)c12,,,
21,25,10,20,11,,,,,,CCCCc1nc2cccc(C(=O)OCCO)c2n1Cc1ccc(-c2ccccc2-c2nn[nH]n2)cc1,7,7,
96,96,96,66,96,,,,,,CCCCc1nc2cccc(C(=O)OCCN3CCOCC3)c2n1Cc1ccc(-c2ccccc2-c2nn[nH]n2)cc1,67,94,
38,27,50,11,47,,,,,,CCCCc1nc2cccc(C(=O)OC)c2n1Cc1ccc(-c2ccccc2-c2nn[nH]n2)cc1,11,52,
92,86,96,50,95,1.08,0.69,3.61,90,58,CCCCc1nc2cccc(C(=O)OCOC(=O)C(C)(C)C)c2n1Cc1ccc(-c2ccccc2-c2nn[nH]n2)cc1,,,
81,75,84,61,89,,,,89,64,CCCCc1nc2cccc(C(=O)OC(C)OC(=O)OCC)c2n1Cc1ccc(-c2ccccc2-c2nn[nH]n2)cc1 (stereo not drawn),,,
